The source made the active and inactive calls. The rule behind the calls is not given here.
What was measured:
[1] = target: T1, Transthyretin (Homo sapiens, UniProt P02766); assay: Binding affinity to wild-type TTR assessed as nonchemoselective conjugation of TTR after 18 hrs by C18-RP-HPLC
[2] = target: T1, Transthyretin; assay: Inhibition of wild type TTR amyloidogenesis assessed as inhibition of fibril formation after 72 hrs at pH 4.4 by spectrophotometry relative to untreated control
[3] = Toxicity in human IMR32 cells assessed as reduction of cell viability after 24 hrs by resazurin reduction assay; assay type: cell-based; conditions: imr-32, 24 h
Summary of the method: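 IMR-32 cells (6,000/well, overnight) were exposed 24 h at 37 °C to compound preincubated 18 h at 37 °C in HBSS without TTR, diluted 1:1 in supplemented Opti-MEM. Viability was read by resazurin fluorescence (Ex/Em 530/590, 1 h), as % of vehicle-treated cells after blank subtraction.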

[4] = target: T1, Transthyretin; assay: Inhibition of wild type TTR amyloidogenesis assessed as fibril formation at 1.8 to 2.7 uM after 120 hrs at pH 4.4 by spectrophotometry relative to untreated control
[5] = target: T1, Transthyretin; assay: Noncovalent binding affinity to wild type TTR T4 site assessed as fibril formation at 7.2 uM after 72 hrs at pH 4.4 by RP-HPLC analysis
[6] = target: T1, Transthyretin; assay: Noncovalent binding affinity to TTR K15A mutant T4 site assessed as fibril formation at 7.2 uM after 72 hrs at pH 4.4 by RP-HPLC analysis
[7] = target: T1, Transthyretin; assay: Inhibition of wild type TTR induced cytotoxicity in human IMR32 cells assessed as cell viability after 24 hrs by resazurin reduction assay; assay type: cell-based; conditions: IMR-32
Summary of the method: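 IMR-32 neuroblastoma cells were seeded at 6,000/well in Opti-MEM with 5% FBS and grown overnight. Cold-purified WT-TTR in HBSS was preincubated 18 h at 37 °C with compound, then diluted 1:1 in supplemented Opti-MEM onto cells. After 24 h at 37 °C, resazurin was added and fluorescence read (Ex/Em 530/590) after 1 h. Results are % of vehicle, blank-subtracted, mean ± SE of 2 experiments, at least triplicate.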

[8] = target: T1, Transthyretin; assay: Inhibition of wild type TTR amyloidogenesis assessed as fibril formation at […] after 72 hrs at pH 4.4 by spectrophotometry relative to untreated control; set-up: scale not given: the % may be the effect or the level left
[9] = test system: Transthyretin (Homo sapiens), P02766 [V50M]; assay: Inhibition of TTR V30M mutant amyloidogenesis assessed as fibril formation at […] after 72 hrs at pH 4.4 by spectrophotometry relative to untreated control; set-up: scale not given: the % may be the effect or the level left
[10] = target: T1, Transthyretin; assay: Inhibition of wild type TTR amyloidogenesis assessed as fibril formation at 7.2 uM after 72 hrs at pH 4.4 by spectrophotometry relative to untreated control; set-up: scale not given: the % may be the effect or the level left
[11] = test system: Transthyretin (Homo sapiens), P02766 [V50M]; assay: Inhibition of TTR V30M mutant amyloidogenesis assessed as fibril formation at 7.2 uM after 72 hrs at pH 4.4 by spectrophotometry relative to untreated control; set-up: scale not given: the % may be the effect or the level left
[12] = target: T1, Transthyretin; assay: Binding affinity to wild type TTR in human plasma assessed as covalent modification of TTR subunit after 18 hrs by RP-HPLC analysis; assay type: cell-free
[13] = target: T1, Transthyretin; assay: Binding affinity to wild type TTR tetramer in human plasma assessed as covalent chemoselective amide bond formation with Lys15 residue of TTR subunit at 7.2 uM after 18 hrs by RP-HPLC analysis; assay type: cell-free
[14] = organism: Homo sapiens; assay: Binding affinity to TTR K15A mutant tetramer in human plasma assessed as covalent chemoselective amide bond formation with residue-15 of TTR subunit at 7.2 uM after 18 hrs by RP-HPLC analysis; assay type: cell-free
[15] = target: T1, Transthyretin; assay: Stabilization of wild-type TTR tetramer assessed as time needed for 95% TTR-compound conjugate formation by C18-RP-HPLC
[16] = target: T1, Transthyretin; assay: Stabilization of wild-type TTR tetramer assessed as rate of TTR-compound conjugate formation by C18-RP-HPLC
[17] = target: T1, Transthyretin; assay: Binding affinity to TTR in human plasma at 10.8 uM after 24 hrs RP-HPLC analysis; assay type: cell-free
[18] = target: T1, Transthyretin; assay: Binding affinity to wild type TTR assessed as induction of benzoylation at Lys15 residue of TTR subunit by LC-MS method
[19] = Binding affinity to TTR K15A mutant assessed as nonchemoselective conjugation of TTR after 18 hrs by C18-RP-HPLC

Row | SMILES | Activity [1] | inhibition [2] | Activity [3] | inhibition [7] | Activity [8] [%] | Activity [9] [%] | Activity [10] [%] | Activity [11] [%] | Activity [12] [%] | Activity [13] | Activity [14] | TIME [15] [h] | Activity [17] | Activity [18] | other results
1 | Cc1cc(/C=C/c2ccc(C(=O)Sc3ccccc3)cc2)cc(C)c1O | Active |  |  |  |  |  |  |  |  |  |  |  |  |  | 
2 | Cc1cc(/C=C/c2ccccc2)cc(C)c1O |  | Dose-dependent effect | Non-toxic | Dose-dependent effect |  |  |  |  |  |  |  |  |  |  | inhibition [4]: Active; Activity [5]: Active; Activity [6]: Active
3 | Cc1cc(/C=C/c2cccc(C(=O)Oc3ccccc3[N+](=O)[O-])c2)cc(C)c1O |  | Dose-dependent effect |  |  | 21 | 33 | 4 | 3 | 49 | Active | inactive | 0.983 | Active | Active | IC50 [2]: 2260 nM; T1/2 [16]: 5 min
4 | O=C(Sc1ccccc1)c1cccc(/C=C/c2cc(Br)c(O)c(Br)c2)c1 |  | Dose-dependent effect |  |  | 12 | 17 | 2 | 3 | 36 | Active | inactive | 21.2 | Active | Active | 
5 | Cc1cc(/C=C/c2ccc(C(=O)Oc3ccccc3[N+](=O)[O-])cc2)cc(C)c1O | Active |  |  |  |  |  |  |  |  |  |  |  |  |  | Activity [19]: Active
6 | Cc1cc(/C=C/c2cccc(C(=O)Oc3ccc(F)cc3)c2)cc(C)c1O |  |  | Non-toxic |  |  |  |  |  |  |  | inactive | 21.9 |  |  | 
7 | Cc1cc(/C=C/c2cccc(C(=O)Sc3ccccc3)c2)cc(C)c1O |  | Dose-dependent effect | Non-toxic | Dose-dependent effect | 16 | 34 | 2 | 3 | 48 | Active | inactive | 1.35 | Active | Active | T1/2 [16]: 15 min
8 | Cc1cc(/C=C/c2cccc(C(=O)O)c2)cc(C)c1O |  | Dose-dependent effect | Non-toxic | Dose-dependent effect |  |  |  |  |  |  |  |  |  |  | IC50 [2]: 3070 nM; inhibition [4]: Active; Activity [5]: Active; Activity [6]: Active
9 | Cc1cc(/C=C/c2ccc(C(=O)Oc3ccc(F)cc3)cc2)cc(C)c1O | Active |  |  |  |  |  |  |  |  |  |  |  |  |  | 
